# Screens: PubChem BioAssay, Johns Hopkins Ion Channel Center
# Shown are actives, neighbours in structure and some others; about 3.5% of the full set was active somewhere.
# MrgX1 allo act: human MrgX1 positive allosteric modulation, primary screen; MrgX1-HEK293, Fluo-4 calcium flux, FDSS; hits give high values; B-score at 10 µM; AID 588675; Q96LB2; hit rate 0.63% among 310,000;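 active means plate-corrected calcium response at least 3 library SD above typical, normal starting fluorescence, not activating the receptor alone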;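 further: compound read alongside a low EC10 to EC30 dose of BAM8-22 agonist; peak minus trough fluorescence over baseline measured at the second addition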
# Target sequence (Q96LB2 whole entry, looked up): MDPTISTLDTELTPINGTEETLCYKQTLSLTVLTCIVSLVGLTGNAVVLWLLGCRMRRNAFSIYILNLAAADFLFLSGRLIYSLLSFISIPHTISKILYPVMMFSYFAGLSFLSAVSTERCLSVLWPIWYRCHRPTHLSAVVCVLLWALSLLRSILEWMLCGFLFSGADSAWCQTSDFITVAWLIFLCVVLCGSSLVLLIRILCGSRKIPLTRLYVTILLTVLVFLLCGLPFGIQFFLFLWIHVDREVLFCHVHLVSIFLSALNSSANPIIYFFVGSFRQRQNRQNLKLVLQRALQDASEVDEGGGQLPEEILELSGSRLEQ
# RGS4 inh: human RGS4 inhibition; B-score at 10 µM; hit rate 0.45% among 310,000; HEK293 M3R/RGS4 inducible, Fluo-4 calcium flux; hits give high values; triggered by carbachol at its EC20; P49798;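 active means B-score, a plate-corrected calcium signal, over three deviations above library mean, with baseline fluorescence within five deviations of library mean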;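 further: RGS4 expression induced by doxycycline in cells with stable M3 receptor; B-score is computed from the integrated fluorescence ratio over baseline after carbachol; higher B-score means a larger calcium signal and so more RGS4 inhibition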
# Target sequence (P49798 whole entry, looked up): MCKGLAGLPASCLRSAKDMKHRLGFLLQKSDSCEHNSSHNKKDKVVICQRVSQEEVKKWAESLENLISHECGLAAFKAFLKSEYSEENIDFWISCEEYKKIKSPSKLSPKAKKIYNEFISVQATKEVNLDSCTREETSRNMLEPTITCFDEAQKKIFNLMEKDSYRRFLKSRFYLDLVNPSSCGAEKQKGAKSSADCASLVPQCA
# MrgX1 antagonist: antagonists of human MrgX1 receptor | hit rate 1.3% among 310,000 | B-score at 10 µM | Q96LB2 | MRGX1-HEK293 calcium flux, Fluo-4, BAM8-22 antagonism; hits give low values;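 active means calcium-response B-score plate-corrected more than 3 library SD below zero, starting fluorescence within 5 deviations, no agonist response on first addition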;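 further: peak minus trough fluorescence over baseline after final BAM8-22 challenge near maximal dose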
# RGS4 pot: potentiators or activators of RGS4 | hit rate 0.92% among 310,000 | HEK293 M3R/inducible RGS4, carbachol calcium flux Fluo4; hits give low values | AID 463111 | B-score at 10 µM;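 active means B-score of the integrated calcium signal more than 4 SD below the library mean, with starting fluorescence not abnormally high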;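 further: negative B-score means reduced calcium response which marks RGS4 activation or potentiation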
#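 test system = M3R-expressing HEK293 line, RGS4 induced by doxycycline | probe or stimulus = carbachol at ECmax as muscarinic agonist stimulus | timing = dye loading 30 min 37 °C, buffer rest 30 min RT | signal = calcium dye Fluo4 fluorescence | evaluation = B score from integrated fluorescence ratio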
# MrgX1 ag: activates human MrgX1 receptor signaling | MrgX1-HEK293 cells, Fluo-4 calcium fluorescence, agonist mode; hits give high values | B-score at 10 µM | hit rate 0.44% among 310,000 | AID 588627;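 active means calcium response B-score plate-corrected fluorescence ratio at least 3 library SD, with starting fluorescence B-score inside 5 SD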
#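 System – MrgX1-expressing HEK293 cells · Incubation – cells plated overnight, dye loaded 0.5 h 37 °C, 0.5 h room temperature · Technique – kinetic Fluo-4 NW fluorescence of intracellular calcium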
# * marks the source's active call; other numbers are inactive results; i = inactive; nt = no result given.
SMILES,MrgX1 allo act,RGS4 inh,MrgX1 antagonist,RGS4 pot,MrgX1 ag
CCOC(=O)NC(=O)COC(=O)CNC(=O)c1ccc(OCC)c(OCC)c1,8.9*,i,i,i,i
Clc1ccccc1C1CC(c2ccccc2)=Nc2ccccc2N1 (stereo not given),i,i,i,-7.4*,i
Cn1c(=O)n(C)c2cc(S(=O)(=O)Nc3cc(Cl)ccc3O)ccc21,i,i,i,i,i
COc1ccc(C(CNC(=O)C(CCSC)NC(=O)c2ccccc2OC)N2CCCCC2)cc1 (stereo not given),i,i,i,i,i
NS(=O)(=O)c1ccc(CCNCc2ccccc2OCc2ccc(F)cc2)cc1,i,i,-4.8*,i,i
COc1ccc(OC)c(N=C2SCCCN2C(=O)c2ccc(N3C(=O)CCC3=O)cc2)c1,i,i,i,i,i
O=C(COC(=O)c1ccco1)NC1CCCC1,i,i,i,i,i
CCO[C@@H]1OC(C(=O)N2CCCCCCC2)=C[C@H](C2CCCCC2)[C@H]1CCCO,i,i,i,i,i
CN1C(=O)C(C)(C)c2cc(S(=O)(=O)N3CCC(C(=O)Nc4ccc(Cl)cc4)CC3)ccc21,i,i,i,i,i
CN(C)/C=C/C1=C([N+](=O)[O-])C(c2cccc([N+](=O)[O-])c2)NC(=O)N1 (stereo not given),i,i,i,i,i
CNC(=O)C1CC(=O)N(CCc2ccc(OC)cc2)C(=Nc2ccc(OC)cc2)S1 (stereo not given),i,i,i,i,i
CCCc1nc2nc(C)c(NS(=O)(=O)c3ccc([N+](=O)[O-])cc3)c(=O)n2[nH]1,i,i,i,i,i
COc1ccccc1NC(=O)Cn1nc(-c2ccc(Cl)cc2)c2ccccc2c1=O,i,i,i,i,34*
CCOc1ncccc1C(=O)OCC(=O)Nc1cccc(S(N)(=O)=O)c1,i,i,i,i,i
CC(C)NC(=O)CN1CCC(c2nc3ccccc3[nH]2)CC1,i,i,i,i,i
COc1ccc(C2=NN(C(=O)C(O)c3ccccc3)C(O)(C(F)(F)F)C2)cc1 (stereo not given),i,i,i,i,29*
Cc1ccc(C(=O)c2oc3ccccc3c2NC(=O)c2cc(-c3cc(C)ccc3O)n[nH]2)cc1,i,i,-5.2*,i,i
Cn1c(=O)nc2n(Cc3ccccc3)c3cccc(Cl)c3cc-2c1=O,i,i,i,-9.4*,i
O=C(NCCCN1CCN(Cc2ccccc2)CC1)c1nnc(Cc2c(F)cccc2Cl)o1,i,i,-4.7*,i,i
Cc1c(C(=O)Nc2ccc(Cl)cc2)c2ccccn2c1C(=O)c1ccccc1,i,i,i,i,i
Cc1ccc(NC(=O)c2cccc(S(=O)(=O)N(C)C3CCCCC3)c2)nc1,i,i,i,i,i
COc1cc(C(=S)N2CCCC2)ccc1OCc1ccc(C)cc1,i,i,i,i,i
Cn1c(=O)c2sccc2n(Cc2cccc(Br)c2)c1=O,i,i,i,i,i
CCOc1cc(C(=O)NC(=S)Nc2nc(C)cc(C)n2)cc(OCC)c1OCC,i,i,i,i,i
Cc1cc2nc(SCCOC(=O)Nc3ccccc3)nc(C)c2cc1C,i,i,i,i,i
SMILES,MrgX1 allo act,RGS4 inh,MrgX1 antagonist,RGS4 pot,MrgX1 ag
CCn1nc(NS(=O)(=O)c2ccccc2[N+](=O)[O-])c2cc3ccc(C)cc3nc21,9.2*,i,i,i,i
CC(=O)Cn1ncc(Br)c(Br)c1=O,nt,i,nt,i,nt
C/C(CC(=O)Nc1cc(Cl)ccc1Cl)=N\NC(=O)c1ccccc1Br,i,i,i,i,i
COc1ccc2[nH]cc(/C=C/c3cc[n+](C)cc3)c2c1,i,i,-7.9*,i,i
c1ccc(CCN2CCN=C2Nc2ccccc2)cc1,i,i,i,i,i
COc1ccc(C(=O)NC(=S)NNC(=O)c2ccccc2C)cc1,i,i,i,i,62*
CCOC(=O)c1ccc(Cl)c(NC(=O)c2ccc(-c3ccccc3)cc2)c1,i,i,i,i,i
CCCCCCCCSc1nnc(CSc2nc3nc(C)cc(C)n3n2)o1,i,i,i,-8.3*,i
CCCOC(=O)C1=C(C)NC2=C(C(=O)CCC2)C1c1ccc(N(C)C)cc1 (stereo not given),i,i,i,-7.2*,i
CC1=NN(c2ccccc2)C(=O)/C1=C/c1cccs1,i,i,i,i,i
O=[N+]([O-])c1ccc(Cl)c2c1C1C=CCC1C(c1ccccn1)N2 (stereo not given),i,i,-5.6*,i,i
FCCCOc1ccc(/C=N/OCc2ccc(Cl)cc2Cl)cc1,i,i,-5.5*,i,i
c1ccc(Oc2c3ccccc3nc3ccccc23)cc1,i,i,i,i,i
C/C(=N\O)C(C)(C)Nc1ccc(Br)cc1,i,i,i,i,26*
C[C@H]1c2cccc(O)c2C(O)=C2C(=O)[C@]3(O)C(O)=C(C(N)=O)C(=O)[C@@H](N(C)C)C3[C@@H](O)C21 (stereo not given in full),i,i,-6.8*,i,i
COc1ccc(-c2nnn(CC(=O)N(CC3CCCO3)C(C(=O)NC(C)(C)C)c3ccco3)n2)cc1OC (stereo not given),i,i,i,i,i
N=c1c2c(-c3ccccc3)c(-c3ccccc3)n(Cc3ccco3)c2ncn1Cc1ccco1,i,i,-8.1*,-7*,i
Cc1c(N=C2N=C(NC(=O)c3cccs3)c3ccccc32)c(=O)n(-c2ccccc2)n1C,i,i,i,i,33*
CCOC(=O)C(Cc1ccccc1)NC(=O)Cn1nnc(-c2ccc(SC)cc2)n1 (stereo not given),i,i,-6.9*,i,i
O=C(/C=C/c1ccco1)NC(=S)Nc1nc(-c2ccc3ccccc3c2)cs1,i,i,-6.6*,i,i
COc1cc(S(=O)(=O)Nc2ccc(C)cc2)ccc1N=Cc1c(C)c(C#N)c(=O)n(C)c1O,i,i,i,-8.6*,i
O=[N+]([O-])c1ccc(NC(=S)NCCc2ccc(F)cc2)cc1,i,i,i,i,30*
CCOC(=O)c1c(N2C(=O)Nc3ccccc3N2O)sc2c1CCCCC2,i,i,i,i,35*
C=CC[n+]1c(-c2ccc(Cl)cc2Cl)csc1Nc1c(C)n(C)n(-c2ccccc2)c1=O,i,i,i,i,28*
COc1ccc2c(c1)C(c1ccccc1)NC(=O)C2 (stereo not given),i,i,i,i,i
O=C1OC(c2cccs2)=N/C1=C\c1ccc(-c2cccc(Cl)c2)o1,i,i,-5.1*,i,i
